{"source": "ChEMBL document CHEMBL1125571", "about": "“Potent inhibitors of platelet aggregation based upon the Arg-Gly-Asp-Phe sequence of fibrinogen. A proposal on the nature of the binding interaction between the Asp-carboxylate of RGDX mimetics and the platelet GP IIb-IIIa receptor” (J Med Chem, 1992)", "key": {"[1]": {"biological_target": "T1, Integrin alpha-IIb/beta-3 (Homo sapiens, UniProt P05106+P08514)", "T1 sequence (P05106 27-788 limits assumed)": "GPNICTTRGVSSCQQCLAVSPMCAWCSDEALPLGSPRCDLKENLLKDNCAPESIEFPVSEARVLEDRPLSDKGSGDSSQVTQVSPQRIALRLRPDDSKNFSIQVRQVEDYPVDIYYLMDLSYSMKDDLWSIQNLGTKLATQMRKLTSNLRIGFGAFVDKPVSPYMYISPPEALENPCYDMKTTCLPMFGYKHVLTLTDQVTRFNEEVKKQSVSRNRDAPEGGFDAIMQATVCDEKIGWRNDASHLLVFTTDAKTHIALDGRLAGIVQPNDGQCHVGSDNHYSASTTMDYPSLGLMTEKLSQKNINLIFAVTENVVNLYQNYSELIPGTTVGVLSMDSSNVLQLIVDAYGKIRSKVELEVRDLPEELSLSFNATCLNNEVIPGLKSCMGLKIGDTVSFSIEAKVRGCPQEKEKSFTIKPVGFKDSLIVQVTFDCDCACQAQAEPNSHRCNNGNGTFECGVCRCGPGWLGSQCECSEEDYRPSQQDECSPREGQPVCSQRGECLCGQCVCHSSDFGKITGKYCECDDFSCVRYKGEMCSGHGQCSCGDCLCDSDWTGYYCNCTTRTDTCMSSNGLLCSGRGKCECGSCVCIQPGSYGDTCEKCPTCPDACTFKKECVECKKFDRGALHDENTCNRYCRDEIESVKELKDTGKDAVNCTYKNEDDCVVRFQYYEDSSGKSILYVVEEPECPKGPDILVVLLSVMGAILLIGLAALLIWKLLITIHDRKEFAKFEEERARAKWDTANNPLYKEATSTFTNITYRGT", "T1 sequence (P08514 32-887 limits assumed)": "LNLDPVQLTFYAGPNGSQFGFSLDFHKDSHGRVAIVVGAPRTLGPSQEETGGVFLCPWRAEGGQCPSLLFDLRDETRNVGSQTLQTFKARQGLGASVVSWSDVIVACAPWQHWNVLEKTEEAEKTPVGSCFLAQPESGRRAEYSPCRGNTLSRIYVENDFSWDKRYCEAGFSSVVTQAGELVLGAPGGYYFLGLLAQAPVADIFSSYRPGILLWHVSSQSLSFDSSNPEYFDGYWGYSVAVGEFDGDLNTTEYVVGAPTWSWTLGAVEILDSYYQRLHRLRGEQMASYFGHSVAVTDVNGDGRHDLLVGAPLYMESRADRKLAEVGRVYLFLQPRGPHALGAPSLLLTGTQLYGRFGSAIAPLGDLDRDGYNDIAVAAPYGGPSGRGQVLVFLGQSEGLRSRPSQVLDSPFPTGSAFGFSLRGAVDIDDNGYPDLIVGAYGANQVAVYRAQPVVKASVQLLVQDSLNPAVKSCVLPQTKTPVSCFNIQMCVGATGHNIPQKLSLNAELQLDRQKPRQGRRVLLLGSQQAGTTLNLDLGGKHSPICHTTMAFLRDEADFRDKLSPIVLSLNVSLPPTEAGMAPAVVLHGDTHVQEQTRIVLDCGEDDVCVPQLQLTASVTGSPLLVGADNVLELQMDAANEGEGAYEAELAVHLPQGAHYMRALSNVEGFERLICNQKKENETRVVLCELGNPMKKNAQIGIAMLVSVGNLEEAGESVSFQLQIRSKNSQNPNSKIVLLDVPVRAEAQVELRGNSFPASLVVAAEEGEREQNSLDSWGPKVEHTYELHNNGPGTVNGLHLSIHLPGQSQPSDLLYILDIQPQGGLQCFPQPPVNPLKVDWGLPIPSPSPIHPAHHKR", "T1 sequence (P08514 891-1039 limits assumed)": "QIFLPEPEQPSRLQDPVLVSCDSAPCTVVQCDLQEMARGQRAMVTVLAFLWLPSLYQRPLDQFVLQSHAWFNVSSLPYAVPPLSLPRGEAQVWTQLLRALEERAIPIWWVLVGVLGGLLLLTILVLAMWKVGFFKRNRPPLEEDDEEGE", "assay": "Inhibition of Fibrinogen receptor binding; call rule not given here", "assay_type": "protein-complex assay"}, "[2]": {"biological_target": "T1, Integrin alpha-IIb/beta-3", "assay": "Inhibition of 125 I-Fibrinogen binding to Fibrinogen receptor (inactive)", "assay_type": "protein-complex assay"}, "[3]": {"biological_target": "T1, Integrin alpha-IIb/beta-3", "assay": "Inhibition of platelet aggregation (PRP) (inactive)", "assay_type": "functional", "how_it_was_run": "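Aggregation of platelets in platelet-rich plasma was induced with ADP, and inhibition of this aggregation was measured.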"}, "[4]": {"biological_target": "T1, Integrin alpha-IIb/beta-3", "assay": "Inhibition of 125 I-Fibrinogen binding to Fibrinogen receptor", "assay_type": "protein-complex assay"}}}
{"smiles": "N=C(N)NCCCCCCCC(=O)N[C@@H](CC(=O)O)C(=O)N[C@@H](Cc1ccccc1)C(=O)O", "values": [{"measurement": "IC50", "setting": "[1]", "result": 0.6, "unit": "µM"}]}
{"smiles": "N=C(N)NCCCCCCCC(=O)N[C@@H](CC(=O)O)C(=O)NCCc1ccccc1", "values": [{"measurement": "IC50", "setting": "[1]", "result": 30, "unit": "µM"}]}
{"smiles": "N=C(N)NCCCCCCCC(=O)N[C@@H](CC1N=NN=N1)C(=O)N[C@@H](Cc1ccccc1)C(=O)O", "values": [{"measurement": "IC50", "setting": "[2]", "result": "Not Active"}, {"measurement": "IC50", "setting": "[3]", "result": "Not Active"}]}
{"smiles": "N=C(N)NCCCCCCCC(=O)N[C@@H](CC(=O)O)C(=O)N[C@@H](Cc1ccccc1)C1N=NN=N1", "values": [{"measurement": "IC50", "setting": "[4]", "result": 2, "unit": "µM"}]}
